From PubChem BioAssay
Most compounds without a hit are left out; they make up all but 2.1% or so of the library.
sdo1 growth: growth rescue of sdo1-depleted yeast, primary screen, S. cerevisiae, bone marrow failure model; S. cerevisiae sdo1-depleted JHY4D growth rescue, OD600 30 h; active compounds read high; pdr5 snq2 efflux-pump mutant strain; z-score at 10 µM; hit rate 0.21% among 140,000; AID 817, 2007;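 active = z-score above 3 at both the 24 hr and the 30 hr optical density reads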
MRP1 act: H69AR viability gain despite doxorubicin, primary screen, MRP-1 activator project, H69AR cells, CellTiter-Glo. viability rescue. hit rate 0.61% among 140,000. viability increase, % at 10 µM. AID 799, 2007;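 active = viability gain under doxorubicin at or above a set limit, the compound median plus 3 SD, cut at about 4.7% in these data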;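 also: MRP-1 overexpressing cells given doxorubicin 25 µM after compound pretreatment; 18-22 h compound pretreatment then 72 h with doxorubicin before readout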
Yeast lifespan up: compounds extending yeast replicative lifespan, primary screen, S. cerevisiae, OD615; S. cerevisiae growth with nicotinamide; deaD strain in restrictive glucose medium; inhibition of the nicotinamide effect, % at 10 µM; hit rate 0.68% among 130,000; AID 775, 2007;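 active = inhibition above a set limit, placed 3 SD over the median of all compounds, cut at about 26% in these data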
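Test system: DeaD-strain S. cerevisiae / Buffer or medium: restrictive glucose medium / Also added: nicotinamide 1.5 mM / Doses: one concentration, 10 µM, DMSO 0.25% / Schedule: 48 h at 30 °C / Signal: OD615 measurement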
Phagocytosis inh: inhibitors of macrophage phagocytosis, primary screen, imaging, J774A.1 cells, IgG beads; J774A.1 macrophage IgG-bead phagocytosis; AID 1029, 2008; hit rate 0.07% among 110,000; inhibition, % at 5 µM;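 active = inhibition above the mean of the plate negative controls plus 5 SD, cut at about 13% in these data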;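 also: phagocytic index as fraction of beads internalized from green versus red external bead signal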
Yeast growth inh: growth inhibitors of yeast BB579 in restrictive medium, primary screen, yeast lifespan-shortening project, S. cerevisiae; OD615, 48 h; inhibition, % at 10 µM; hit rate 0.51% among 140,000;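 active = inhibition above a set limit, 3 SD over the mean compound inhibition, cut at about 44% in these data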
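Detection: OD615 turbidity measurement; Material: Saccharomyces cerevisiae DeaD strain BB579, replicative lifespan model yeast; Timing: 48 h exposure, 30 °C; Doses: single 10 µM dose; Medium: CSMM-D restrictive synthetic medium containing dextrose (glucose); Controls: amphotericin B at 10 µg/mL as positive control.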
MRP resist rev: reversal of MRP1-mediated doxorubicin resistance, primary screen, H69AR cells, doxorubicin co-treatment. H69AR cells + 2 uM doxorubicin, CellTiter-Glo, 72 h. differential viability (reversal), % at 10 µM. hit rate 0.04% among 85,000. AID 602, 2007;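 active = viability drop by adding the cancer drug above about 55%, with treated viability meeting a 40% cutoff, limit read from the data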;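 also: larger differential means the compound sensitizes cells more to doxorubicin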
Of the large screens only hits and unclear results are named; the others gave an inactive call; [ ] = another dose, or the depositor's remark.

COc1ccc(OC)c(NC(=O)NCc2ccc(F)cc2)c1	none
CCCCOc1cccc(C2(C(=O)O)CCCC2)c1	Yeast lifespan up 28
COc1ccccc1C(=O)Oc1ccc2c(c1)O/C(=C\c1ccncc1)C2=O	Yeast lifespan up 47 (no result: MRP resist rev)
c1ccc2c(c1)nnn2CNc1nccs1	none (no result: MRP resist rev)
O=C(CSC1=NS(=O)(=O)c2ccccc21)Nc1ccccc1	Yeast growth inh 73
CCn1c(C(O)c2ccc(C)cc2)nc2ccccc21 (configuration not stated)	none
COc1cccc(C(C)NC(=O)Nc2cccc(C(F)(F)F)c2)c1 (configuration not stated)	none (no result: MRP resist rev)
CC(c1ccccc1)N1CCn2c(nc3cc(NC(=O)c4cccs4)ccc32)C1 (configuration not stated)	Yeast lifespan up 55.5
CCN(C(=O)c1ccc(NC(C)=O)cc1)c1ccccc1	none
Fc1ccccc1N1CCN(CCCNc2ccc3nncn3n2)CC1	Yeast lifespan up 27
Cc1ccc2[nH]c(=O)c(CN(Cc3cccs3)Cc3nnnn3Cc3ccccc3)cc2c1	none (no result: Phagocytosis inh)
O=c1nc2c(O)cccn2c2c1c(=O)[nH]c1ccccc12	none (no result: MRP resist rev)
Cc1[nH]nc2nc3c(c(OC(=O)c4ccccc4)c12)c(=O)n(C)c(=O)n3C	Yeast lifespan up 52
COc1ccc(N2C(=O)CC(N3CCC(O)(c4ccc(Br)cc4)CC3)C2=O)cc1 (configuration not stated)	none
Cc1nn(Cc2ccccc2)c(C)c1NC(=O)CSc1n[nH]c(C)c1[N+](=O)[O-]	none (no result: MRP resist rev)
COCCNc1oc(-c2ccccc2Cl)nc1C#N	none
COc1cc(C2CC(=O)N(CC(=O)NCc3ccco3)c3ccccc3S2)cc(OC)c1OC (configuration not stated)	none
CC1(C)CC(=O)C(Sc2nnc(-c3ccc(O)cc3)n2CC2CCCO2)C(=O)C1 (configuration not stated)	none
CCOC(=O)c1cc(-c2ccccc2)n(CC(=O)N2CCCC2)c1C	none
COc1ccc(C2OCC3(CO2)SC(=O)NC3=O)cc1 (configuration not stated)	none (no result: MRP resist rev)
O=C(O)CCN1C(=O)c2ccc(NC(=O)CSCc3ccccc3)cc2C1=O	none (no result: MRP resist rev)
CC(=O)c1c(C(C)=O)c(C)n(NC(=O)c2cccnc2)c1C	Yeast lifespan up 46
O=C(CCCn1cnc([N+](=O)[O-])n1)Nc1ccc(Cl)cc1Cl	none (no result: MRP resist rev)
CC(=O)c1c(C(C)=O)c(C)n(NC(=O)c2ccccc2O)c1C	none
CCNC(=S)N/N=C(\C)c1ccc(N2CCOCC2)cc1	none (no result: MRP resist rev)
CCOc1ccc(C)cc1S(=O)(=O)N1CCCCC1	none
Cn1c(=O)c2c(nc(Br)n2Cc2ccc3ccccc3c2)n(C)c1=O	Yeast lifespan up 38.4
CC(=C1C(=O)c2ccccc2C1=O)N1CCN(C/C=C/c2ccccc2)CC1	Yeast lifespan up 57.3
COc1ccc(-c2csc(N3C(=O)CNC3=S)n2)cc1	none (no result: MRP resist rev)
CCc1ccccc1NC(=S)NCc1ccc2c(c1)OCO2	none (no result: Phagocytosis inh, MRP resist rev)
Cn1c(=O)c2c(nc(Br)n2Cc2ccccc2Cl)n(C)c1=O	none
O=C1CC(N2CCC(O)(c3ccc(Br)cc3)CC2)C(=O)N1c1ccc(Cl)cc1 (configuration not stated)	MRP1 act 6.3 (no result: Phagocytosis inh, MRP resist rev)
O=c1cc(-c2c(F)c(F)c(F)c(F)c2F)oc2ccccc12	none (no result: MRP resist rev)
CCOC(=O)c1cc(-c2ccccc2)sc1NC(=O)C(C)Sc1nnc(C)s1 (configuration not stated)	MRP1 act 9.2 (no result: MRP resist rev)
Nn1cnnc1N/N=C\c1ccc(-c2ccccc2[N+](=O)[O-])o1	none (no result: MRP resist rev)
CN(C)Cc1c(O)c(Cl)cc2c3c(c(=O)oc12)CCCC3	Yeast lifespan up 30
COc1ccc(NC(=O)c2oc3ccccc3c2NC(=O)C(C)(C)C)cc1	MRP1 act 5.5 (no result: MRP resist rev)
COC(=O)c1c(O)cc(C(C)(C)C)n(-c2ccc(F)cc2)c1=O	none (no result: MRP resist rev)
O=C(/C=C/c1cccc(Br)c1)NCC1CCCCC1	none (no result: MRP resist rev)
CNC(=S)N/N=C(\C)c1ccc(N2CCOCC2)cc1	Yeast growth inh 70.4 (no result: MRP resist rev)
Cc1cc(C)n(CCC(=O)N/N=C/c2ccccc2O)n1	MRP1 act 5.6 (no result: MRP resist rev)
CCCCCCCC[n+]1cccc(C(=O)N(CC)CC)c1	none (no result: MRP resist rev)
COc1ccc(/C=C/C(=O)NCCCn2ccnc2)cc1	none (no result: MRP resist rev)
NC(N)=N/N=C/c1ccc(OCc2ccc(Cl)cc2)cc1	Yeast growth inh 78 (no result: MRP resist rev)
COc1ccc(NC(=O)CCC(=O)N(Cc2ccc(OC)c(OC)c2)c2nccs2)cc1	none (no result: MRP resist rev)
CCCCCCCCCCCCCCCC[n+]1ccc(/C=N/O)cc1	Yeast growth inh 100 (no result: MRP resist rev)
O=C(c1cncc(Br)c1)N1CCc2ccccc2C1	Yeast lifespan up 43.1
CCN(CC)S(=O)(=O)c1cccc(C(=O)N[C@H](C(=O)OCC(N)=O)C(C)C)c1	none (no result: Phagocytosis inh)
CCOC(=O)Cn1c(=O)c2c(nc3n2CCN3Cc2ccccc2)n(C)c1=O	Yeast lifespan up 29
CCOc1ccc(/C=N/O)cc1	none
CCn1c2ccccc2c2cc(Nc3cc(C)nc4ncnn34)ccc21	none
O=C1CC(N2CCCN(C3CC(=O)N(c4ccc(F)cc4)C3=O)CC2)C(=O)N1c1ccc(F)cc1 (configuration not stated)	MRP1 act 8.3
CCCCc1ccc(/C=C2\C(=O)ON=C2c2ccccc2)s1	Phagocytosis inh 39.3[artifact] (no result: MRP resist rev)
CCCOC(=O)c1c(N)sc(C(=O)OCC)c1C	none (no result: MRP resist rev)
O=C(CS(=O)c1ccc(C(F)(F)F)cc1[N+](=O)[O-])Oc1ccccc1 (configuration not stated)	Yeast lifespan up 40.4
Nc1c(NCc2ccccc2)c2ccccc2oc1=O	none
Cc1cccc(CS(=O)(=O)Cc2ccc(C(=O)O)o2)c1	none (no result: MRP resist rev)
Cc1cc(NC(=O)c2cncc(Br)c2)no1	none
COc1ccc(OC)c(CN(CCCN2CCOCC2)S(=O)(=O)c2ccc(NC(C)=O)cc2)c1	none
CC(OC(=O)c1snc(C(=O)NC2CCCCC2)c1N)C(=O)NC(C)(C)C (configuration not stated)	MRP1 act 6.2 (no result: Yeast lifespan up, Phagocytosis inh)
Cc1c(C(=O)OC(C)C)sc(N)c1C(=O)OC(C)C	MRP1 act 5.4 (no result: MRP resist rev)
O=c1c2ccccc2nc2c3ccccc3c3nncn3n12	Yeast growth inh 82.3
Cn1c(COc2ccccc2)nnc1SCc1cc(=O)[nH]c2ccccc12	Yeast lifespan up 44 (no result: MRP resist rev)
Nc1cc(C(=O)c2ccccc2)ccc1N1CCOCC1	none (no result: Yeast lifespan up, Phagocytosis inh)
O=C(c1ccco1)c1cc2c(ccc3ccccc32)oc1=O	none
Cc1nnc(NC(=O)C(C)Oc2ccc3c(C)cc(=O)oc3c2)s1 (configuration not stated)	MRP1 act 7.7
O=C(NCc1ccco1)c1cccc2c1C(=O)N(C1CCCCC1)C2	none (no result: Phagocytosis inh)
